Data as given in ChEMBL document CHEMBL3217512, “Indole/triazole conjugates are selective inhibitors and inducers of bacterial biofilms” (Medchemcomm, 2013).

Key:
[1] = system: Escherichia coli; assay: Antimicrobial activity against Escherichia coli K-12 ER2718 assessed as effect on planktonic growth at PC75 after 2 to 24 hrs by colony count method; assay type: organism-based; conditions: in vivo
[2] = system: Escherichia coli; assay: Antimicrobial activity against Escherichia coli K-12 ER2718 assessed as effect on planktonic growth at PC50 after 2 to 24 hrs by colony count method; assay type: organism-based; conditions: in vivo
[3] = system: Escherichia coli; assay: Antimicrobial activity against Escherichia coli K-12 ER2718 assessed as effect on planktonic growth at PC25 after 2 to 24 hrs by colony count method; assay type: organism-based
[4] = system: Escherichia coli; assay: Antimicrobial activity against Escherichia coli K-12 ER2718 assessed as effect on planktonic growth at PC75 after 2 to 24 hrs; assay type: organism-based; conditions: in vivo
[5] = system: Escherichia coli; assay: Antimicrobial activity against Escherichia coli K-12 ER2718 assessed as effect on planktonic growth at PC50 after 2 to 24 hrs; assay type: organism-based
[6] = system: Escherichia coli; assay: Antimicrobial activity against Escherichia coli K-12 ER2718 assessed as effect on planktonic growth at PC25 after 2 to 24 hrs; assay type: organism-based
[7] = system: Staphylococcus aureus; assay: Antimicrobial activity against methicillin-resistant Staphylococcus aureus BAA 44 assessed as effect on planktonic growth at IC50 after 2 to 24 hrs by colony count method; assay type: organism-based; conditions: in vivo
[8] = system: Staphylococcus aureus; assay: Antimicrobial activity against Staphylococcus aureus 29213 assessed as effect on planktonic growth at IC50 after 2 to 24 hrs by colony count method; assay type: organism-based; conditions: in vivo
[9] = system: Acinetobacter baumannii; assay: Antimicrobial activity against Acinetobacter baumannii 19606 assessed as effect on planktonic growth at IC50 after 2 to 24 hrs by colony count method; design: species or system ATCC 19606
[10] = system: Escherichia coli; assay: Antimicrobial activity against Escherichia coli K-12 ER2718 assessed as effect on planktonic growth at IC50 after 2 to 24 hrs by colony count method; assay type: organism-based
[11] = system: Staphylococcus aureus; assay: Antimicrobial activity against methicillin-resistant Staphylococcus aureus BAA 44 assessed as effect on planktonic growth at IC50 after 2 to 24 hrs; assay type: organism-based; conditions: in vivo
[12] = system: Staphylococcus aureus; assay: Antimicrobial activity against Staphylococcus aureus 29213 assessed as effect on planktonic growth at IC50 after 2 to 24 hrs; assay type: organism-based; conditions: in vivo
[13] = system: Acinetobacter baumannii; assay: Antimicrobial activity against Acinetobacter baumannii 19606 assessed as effect on planktonic growth at IC50 after 2 to 24 hrs; design: species or system ATCC 19606
[14] = system: Escherichia coli; assay: Antimicrobial activity against Escherichia coli K-12 ER2718 assessed as effect on planktonic growth at IC50 after 2 to 24 hrs; assay type: organism-based
[15] = system: Escherichia coli; assay: Induction of biofilm formation in Escherichia coli K-12 ER2718 at 50 uM after 24 hrs by crystal violet staining-based assay relative to control; assay type: functional
In short: (§1)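 Static biofilm assay with compounds at 50 μM and crystal violet read-out, relative to an untreated control. Compounds increasing biofilm by less than 50% were called inducers, and by more than 50% strong inducers.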

[16] = system: Staphylococcus aureus; assay: Inhibition of biofilm formation in methicillin-resistant Staphylococcus aureus BAA 44 at 150 uM after 24 hrs by crystal violet staining-based assay relative to control; assay type: functional; conditions: BAA 44, 24 h
In short: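 Static biofilm development in MRSA, read out by crystal violet staining against an untreated control. Initial screen at 150 μM. Inhibitors then went to dose-response, with IC50 taken as the concentration giving 50% inhibition of biofilm growth. Induction was judged at 50 μM: under 50% induction counted as "inducer", over 50% as "strong inducer".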

[17] = system: Staphylococcus aureus; assay: Inhibition of biofilm formation in Staphylococcus aureus 29213 at 150 uM after 24 hrs by crystal violet staining-based assay relative to control; assay type: functional; conditions: Staphylococcus aureus, 29213, 24 h
[18] = system: Acinetobacter baumannii; assay: Inhibition of biofilm formation in Acinetobacter baumannii 19606 at 150 uM after 24 hrs by crystal violet staining-based assay relative to control; assay type: functional; conditions: ATCC 19606 = CIP 70.34 = JCM 6841, 24 h
[19] = system: Escherichia coli; assay: Antimicrobial activity against Escherichia coli K-12 ER2718 assessed as effect on planktonic growth at 50 uM after 2 to 24 hrs; assay type: organism-based
In short: (§2)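 Growth curve analysis of planktonic bacteria with each biofilm inducer at 50 μM, used to assess toxicity.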

[20] = system: Escherichia coli; assay: Inhibition of biofilm formation in Escherichia coli K-12 ER2718 at 150 uM after 24 hrs by crystal violet staining-based assay relative to control; assay type: functional; conditions: K-12 ER2718, 24 h
[21] = system: Staphylococcus aureus; assay: Antimicrobial activity against Staphylococcus aureus 29213 assessed as effect on planktonic growth at PC75 after 2 to 24 hrs by colony count method; assay type: organism-based; conditions: in vivo
[22] = system: Staphylococcus aureus; assay: Antimicrobial activity against Staphylococcus aureus 29213 assessed as effect on planktonic growth at PC50 after 2 to 24 hrs by colony count method; assay type: organism-based; conditions: in vivo
[23] = system: Staphylococcus aureus; assay: Antimicrobial activity against Staphylococcus aureus 29213 assessed as effect on planktonic growth at PC25 after 2 to 24 hrs by colony count method; assay type: organism-based; conditions: in vivo
[24] = system: Staphylococcus aureus; assay: Antimicrobial activity against Staphylococcus aureus 29213 assessed as effect on planktonic growth at PC75 after 2 to 24 hrs; assay type: organism-based; conditions: in vivo
[25] = system: Staphylococcus aureus; assay: Antimicrobial activity against Staphylococcus aureus 29213 assessed as effect on planktonic growth at PC50 after 2 to 24 hrs; assay type: organism-based; conditions: in vivo
[26] = system: Staphylococcus aureus; assay: Antimicrobial activity against Staphylococcus aureus 29213 assessed as effect on planktonic growth at PC25 after 2 to 24 hrs; assay type: organism-based; conditions: in vivo
[27] = system: Staphylococcus aureus; assay: Induction of biofilm formation in Staphylococcus aureus 29213 at 50 uM after 24 hrs by crystal violet staining-based assay relative to control; assay type: functional; in short: as §1
[28] = system: Staphylococcus aureus; assay: Antimicrobial activity against Staphylococcus aureus 29213 assessed as effect on planktonic growth at 50 uM after 2 to 24 hrs; assay type: organism-based; in short: as §2

## CCCCCCc1ccc(C(=O)NCCn2cc(Cc3c(Br)[nH]c4ccccc34)nn2)cc1
[1]
  Activity: Non-toxic
[2]
  Activity: Non-toxic
[3]
  Activity: Non-toxic
[4]
  Activity: Non-toxic
[5]
  Activity: Non-toxic
[6]
  Activity: Non-toxic
[7]
  Activity: Non-toxic
[8]
  Activity: Non-toxic
[9]
  Activity: Non-toxic
[10]
  Activity: Non-toxic
[11]
  Activity: Non-toxic
[12]
  Activity: Non-toxic
[13]
  Activity: Non-toxic
[14]
  Activity: Non-toxic
[15]
  Activity: <50%
[16]
  inhibition at 150 µM: 25%
[17]
  inhibition at 150 µM: 40%
[18]
  inhibition at 150 µM: 22%
[19]
  Activity: Non-toxic

## O=C(Cn1cc(Cc2c[nH]c3ccccc23)nn1)Nc1ccccc1
[1]
  Activity: Non-toxic
[2]
  Activity: Non-toxic
[3]
  Activity: Non-toxic
[4]
  Activity: Non-toxic
[5]
  Activity: Non-toxic
[6]
  Activity: Non-toxic
[7]
  Activity: Non-toxic
[8]
  Activity: Non-toxic
[9]
  Activity: Non-toxic
[10]
  Activity: Non-toxic
[11]
  Activity: Non-toxic
[12]
  Activity: Non-toxic
[13]
  Activity: Non-toxic
[14]
  Activity: Non-toxic
[15]
  Activity: <50%
[16]
  inhibition at 150 µM: < 5%
[17]
  inhibition at 150 µM: < 5%
[18]
  inhibition at 150 µM: < 5%
[19]
  Activity: Non-toxic

## CCCCCCNC(=O)Cn1cc(Cc2csc3ccccc23)nn1
[7]
  Activity: Non-toxic
[8]
  Activity: Non-toxic
[9]
  Activity: Non-toxic
[10]
  Activity: Non-toxic
[11]
  Activity: Non-toxic
[12]
  Activity: Non-toxic
[13]
  Activity: Non-toxic
[14]
  Activity: Non-toxic
[16]
  inhibition at 150 µM: < 5%
[17]
  inhibition at 150 µM: < 5%
[18]
  inhibition at 150 µM: 20%
[20]
  inhibition at 150 µM: < 5%

## O=C(NCCn1cc(Cc2c[nH]c3ccccc23)nn1)c1ccccc1
[7]
  Activity: Non-toxic
[8]
  Activity: Non-toxic
[9]
  Activity: Non-toxic
[10]
  Activity: Non-toxic
[11]
  Activity: Non-toxic
[12]
  Activity: Non-toxic
[13]
  Activity: Non-toxic
[14]
  Activity: Non-toxic
[16]
  inhibition at 150 µM: < 5%
[17]
  inhibition at 150 µM: 23%
[18]
  inhibition at 150 µM: < 5%
[20]
  inhibition at 150 µM: < 5%

## O=C(NCCn1cc(Cc2c[nH]c3ccccc23)nn1)c1ccccc1F
[21]
  Activity: Non-toxic
[22]
  Activity: Non-toxic
[23]
  Activity: Non-toxic
[24]
  Activity: Non-toxic
[25]
  Activity: Non-toxic
[26]
  Activity: Non-toxic
[7]
  Activity: Non-toxic
[8]
  Activity: Non-toxic
[9]
  Activity: Non-toxic
[10]
  Activity: Non-toxic
[11]
  Activity: Non-toxic
[12]
  Activity: Non-toxic
[13]
  Activity: Non-toxic
[14]
  Activity: Non-toxic
[27]
  Activity: <50%
[16]
  inhibition at 150 µM: 35%
[18]
  inhibition at 150 µM: 15%
[28]
  Activity: Non-toxic
[20]
  inhibition at 150 µM: < 5%

## O=C(NCCn1cc(Cc2csc3ccccc23)nn1)c1ccccc1
[7]
  Activity: Non-toxic
[8]
  Activity: Non-toxic
[9]
  Activity: Non-toxic
[10]
  Activity: Non-toxic
[11]
  Activity: Non-toxic
[12]
  Activity: Non-toxic
[13]
  Activity: Non-toxic
[14]
  Activity: Non-toxic
[16]
  inhibition at 150 µM: < 5%
[17]
  inhibition at 150 µM: < 5%
[18]
  inhibition at 150 µM: < 5%
[20]
  inhibition at 150 µM: 14%

## O=C(NCCn1cc(Cc2csc3ccccc23)nn1)c1ccccc1F
[21]
  Activity: Non-toxic
[22]
  Activity: Non-toxic
[23]
  Activity: Non-toxic
[24]
  Activity: Non-toxic
[25]
  Activity: Non-toxic
[26]
  Activity: Non-toxic
[7]
  Activity: Non-toxic
[8]
  Activity: Non-toxic
[9]
  Activity: Non-toxic
[10]
  Activity: Non-toxic
[11]
  Activity: Non-toxic
[12]
  Activity: Non-toxic
[13]
  Activity: Non-toxic
[14]
  Activity: Non-toxic
[27]
  Activity: >50%
[16]
  inhibition at 150 µM: < 5%
[18]
  inhibition at 150 µM: < 5%
[28]
  Activity: Non-toxic
[20]
  inhibition at 150 µM: < 5%

## COc1ccc(CNC(=O)Cn2cc(Cc3c[nH]c4ccccc34)nn2)cc1
[7]
  Activity: Non-toxic
[8]
  Activity: Non-toxic
[9]
  Activity: Non-toxic
[10]
  Activity: Non-toxic
[11]
  Activity: Non-toxic
[12]
  Activity: Non-toxic
[13]
  Activity: Non-toxic
[14]
  Activity: Non-toxic
[16]
  inhibition at 150 µM: < 5%
[17]
  inhibition at 150 µM: < 5%
[18]
  inhibition at 150 µM: 20%
[20]
  inhibition at 150 µM: < 5%

## CCCCCCNC(=O)Cn1cc(Cc2c[nH]c3ccccc23)nn1
[1]
  Activity: Non-toxic
[2]
  Activity: Non-toxic
[3]
  Activity: Non-toxic
[4]
  Activity: Non-toxic
[5]
  Activity: Non-toxic
[6]
  Activity: Non-toxic
[7]
  Activity: Non-toxic
[8]
  Activity: Non-toxic
[9]
  Activity: Non-toxic
[10]
  Activity: Non-toxic
[11]
  Activity: Non-toxic
[12]
  Activity: Non-toxic
[13]
  Activity: Non-toxic
[14]
  Activity: Non-toxic
[15]
  Activity: <50%
[16]
  inhibition at 150 µM: < 5%
[17]
  inhibition at 150 µM: < 5%
[18]
  inhibition at 150 µM: 25%
[19]
  Activity: Non-toxic

## COc1ccc(CNC(=O)Cn2cc(Cc3csc4ccccc34)nn2)cc1
[7]
  Activity: Non-toxic
[8]
  Activity: Non-toxic
[9]
  Activity: Non-toxic
[10]
  Activity: Non-toxic
[11]
  Activity: Non-toxic
[12]
  Activity: Non-toxic
[13]
  Activity: Non-toxic
[14]
  Activity: Non-toxic
[16]
  inhibition at 150 µM: < 5%
[17]
  inhibition at 150 µM: < 5%
[18]
  inhibition at 150 µM: 20%
[20]
  inhibition at 150 µM: < 5%

## CCCCCCc1ccc(C(=O)NCCn2cc(Cc3csc4ccccc34)nn2)cc1
[7]
  Activity: Non-toxic
[8]
  Activity: Non-toxic
[9]
  Activity: Non-toxic
[10]
  Activity: Non-toxic
[11]
  Activity: Non-toxic
[12]
  Activity: Non-toxic
[13]
  Activity: Non-toxic
[14]
  Activity: Non-toxic
[16]
  inhibition at 150 µM: < 5%
[17]
  inhibition at 150 µM: < 5%
[18]
  inhibition at 150 µM: < 5%
[20]
  inhibition at 150 µM: < 5%
